GPR7 antagonist = antagonists of human GPR7 (neuropeptides B/W receptor 1); P48145; GPR7-expressing cells, fluorescence antagonist assay; inhibition, % at 4.4 µM; actives 1.1% (n = 290,000); in the data active means inhibition above about 16%, passing the limit was not always enough;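 further: cells stimulated with the agonist NPW; 0% = agonist with vehicle and 100% = vehicle without agonist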
zfTRPN1 agonist = activates the zebrafish TRPN1 channel. HEK293 zebrafish TRPN1-YFP, Fluo-8 calcium fluorescence; 100% = response to 87 µM carbachol. activation, % at 3 µM. actives 0.18% (n = 220,000);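 active means activation above its plate's cutoff, the mean activation of test wells on that plate plus 3 SD, cut at about 19% in these data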;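 further: 0% = DMSO alone and 100% = 87 µM carbachol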
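System: zebrafish TRPN1-YFP in HEK293 cells / Dosing: 3 µM single point / Timing: dye loading 1 h at 37 °C, then 30 min room temperature / Signal: Fluo-8 calcium fluorescence, excitation 470-495 nm, emission 515-575 nm / Read-out basis: percent activation from peak over basal fluorescence ratio, control-normalized / Control set: high carbachol 87 µM, low DMSO alone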
TAAR1 ag = agonists of human TAAR1; Q96RJ0; CHO RD-HGA16 TAAR1, Fluo-8 calcium fluorescence; vehicle wells 0%, saturating PEA agonist 100%; activation, % at 3 µM; actives 0.99% (n = 360,000); AID 624467;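 active means activation above the mean activation of all test compounds in the run plus 3 SD, cut at about 38% in these data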
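System: CHO-derived RD-HGA16 cells with stable Gα16 and human TAAR1. Times: 17-24 h plating, Fluo-8 75 min 37 °C, 30 min RT. Measured by: calcium-sensitive Fluo-8 signal, excitation 470-495, emission 515-575 nm. Read-out basis: % activation relative to PEA EC100 response. Control set: DMSO and PEA EC100. Repeats: no replicates (n 1).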
TAAR1 antagonist = antagonists of human TAAR1 | CHO RD-HGA16 TAAR1, Fluo-8 calcium fluorescence, antagonist | inhibition, % at 3 µM | actives 1.5% (n = 360,000) | AID 624466;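 active means inhibition above a per-plate cutoff, the mean inhibition of test compounds on that plate plus 3 SD, cut at about 49% in these data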;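 further: 0% = DMSO plus EC80 beta-PEA response and 100% = DMSO alone without agonist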
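test system = CHO RD-HGA16 cells bearing hTAAR1 | replication = singlicate | controls = DMSO-only wells and EC80 β-PEA-stimulated wells | reagent = EC80 β-phenethylamine stimulus | read-out basis = percent inhibition of PEA-evoked calcium signal, max/basal emission ratio | schedule = seeding 17-24 h prior, 75-min 37 °C, 30-min RT dye loading | signal = kinetic Fluo-8 calcium fluorescence measurement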
LANA-H2A inh = blocks KSHV LANA binding to histone H2A/H2B. inhibition, % (concentration not given with the values). actives 0.6% (n = 320,000). Q9QR71. AID 2629. cell-free LANA-H2A/H2B peptide, fluorescence polarization; in the data active means inhibition mostly above about 10%, no sharp cut-off; inactive means mostly below about 6.7%
TRPML3 agonist = human mucolipin-3 channel agonism; Q8TDD5; HEK293 TRPML3-YFP, Fluo-8 calcium fluorescence; 100% = the carbachol control signal; activation, % at 3 µM; actives 0.29% (n = 220,000);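 active means activation above its plate's cutoff, the mean activation of the plate's test wells plus 3 SD, cut at about 12% in these data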;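 further: 0% = DMSO only wells and 100% = carbachol wells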
Target sequence (Q8TDD5 whole entry, looked up): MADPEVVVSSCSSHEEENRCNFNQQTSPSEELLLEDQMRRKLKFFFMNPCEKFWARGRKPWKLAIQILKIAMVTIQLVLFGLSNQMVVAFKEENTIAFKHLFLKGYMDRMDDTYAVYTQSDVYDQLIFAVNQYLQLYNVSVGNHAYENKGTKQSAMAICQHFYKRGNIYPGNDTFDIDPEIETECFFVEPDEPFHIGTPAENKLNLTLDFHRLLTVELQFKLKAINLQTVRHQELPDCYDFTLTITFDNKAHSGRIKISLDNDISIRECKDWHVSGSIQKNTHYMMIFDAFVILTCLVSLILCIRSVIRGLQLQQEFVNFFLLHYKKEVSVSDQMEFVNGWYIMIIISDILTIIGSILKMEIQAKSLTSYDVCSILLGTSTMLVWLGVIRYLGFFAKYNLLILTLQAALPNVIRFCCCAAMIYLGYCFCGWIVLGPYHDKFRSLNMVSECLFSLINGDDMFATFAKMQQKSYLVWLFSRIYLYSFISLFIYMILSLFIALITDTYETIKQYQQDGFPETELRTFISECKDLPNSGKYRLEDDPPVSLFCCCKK
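Material: HEK293 cells stably carrying human TRPML3-YFP; compound dosing: single dose, 3 µM final nominal compound, 0.3% DMSO final; incubation: 1-h 37 °C dye load, 5-s basal, 120-s post-compound reads; technique: Fluo-8 intracellular calcium fluorescence, excitation 470-495 nm, emission 515-575 nm; read-out basis: percent activation from peak-to-basal fluorescence ratio, scaled between DMSO and carbachol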
* marks the source's active call; other numbers are inactive results. Compounds with a hit are over-represented: about 3.4% of the library has one in this group of screens.

`O=S1(=O)c2ccc(Br)cc2OCCC2CCCCN21` (centres undefined) gave TAAR1 ag 1 and TAAR1 antagonist -7.
`N#Cc1ccc(S(=O)(=O)N2CCCc3nc(-c4ccccc4)ccc32)cc1` gave TAAR1 ag 0 and TAAR1 antagonist -1.
Screening CC1=Nc2ccccc2/C1=C/c1nc(-c2ccc(C)s2)oc1O returned GPR7 antagonist 14, zfTRPN1 agonist 4, TAAR1 ag 38*, TAAR1 antagonist 54*, LANA-H2A inh -4 and TRPML3 agonist 2.
For Cc1ccc2c(COC(=O)c3ccccc3OC(F)F)cc(=O)oc2c1 the results were GPR7 antagonist 7, TAAR1 ag 8, TAAR1 antagonist 54* and LANA-H2A inh 4.
Cc1ccc(S(=O)(=O)N/N=C/c2ccc(C(=O)O)cc2)cc1 was read as GPR7 antagonist 8, zfTRPN1 agonist 0, TAAR1 ag 2, TAAR1 antagonist 1, LANA-H2A inh 5 and TRPML3 agonist 0.
Screening CNCC[C@H](Oc1cccc2ccccc12)c1cccs1 returned GPR7 antagonist 38*, zfTRPN1 agonist -1, TAAR1 ag 15, TAAR1 antagonist 11, LANA-H2A inh 7 and TRPML3 agonist 0.
O=C(O)C1CSC(c2ccc3c(c2)OCO3)N1 (centres undefined) was read as GPR7 antagonist -10, zfTRPN1 agonist 1, TAAR1 ag 0, TAAR1 antagonist -12, LANA-H2A inh 22* and TRPML3 agonist 1.
Screening CCCS(=O)(=O)NC(=O)C1(C)CCN(C(=O)COc2ccc(Cl)cc2Cl)C1 (centres undefined) returned TAAR1 ag 2 and TAAR1 antagonist -12.
COC(=O)[C@@H](Cc1ccccc1)N[C@H](/C=C/c1ccccc1)[C@@H](O)Cc1ccccc1 was read as TAAR1 ag -1 and TAAR1 antagonist 14.
Screening CCOc1ccc(OCCCC(=O)NCCc2ccc(OC)cc2)cc1 returned GPR7 antagonist 6, TAAR1 ag -2, TAAR1 antagonist -24 and LANA-H2A inh 11*.
For Cc1ccccc1C1CC(c2ccccc2)Nc2ncnn21 (centres undefined) the results were GPR7 antagonist 6, zfTRPN1 agonist 2, TAAR1 ag 3, TAAR1 antagonist 0, LANA-H2A inh -4 and TRPML3 agonist 1.
For Cc1c(N=Cc2ccc(Cl)o2)c(=O)n(-c2ccccc2)n1C the results were GPR7 antagonist 2, zfTRPN1 agonist 0, LANA-H2A inh 23* and TRPML3 agonist 0.
Screening COc1cc(OC)cc(C(=O)Nc2ccc(NC(=O)c3ccco3)c(Cl)c2)c1 returned GPR7 antagonist 25*, zfTRPN1 agonist -2, TAAR1 ag 0, TAAR1 antagonist 4, LANA-H2A inh 2 and TRPML3 agonist -1.
Screening CCOC(=O)c1ccccc1NC(=O)COC(=O)CN1C(=O)C2CC=CCC2C1=O (centres undefined) returned GPR7 antagonist -1, TAAR1 ag 0, TAAR1 antagonist 2 and LANA-H2A inh 162*.
For COc1ccc(CNc2nc3ccccc3n2C)c(OC)c1 the results were GPR7 antagonist 4, zfTRPN1 agonist 0, TAAR1 ag 3, TAAR1 antagonist 2, LANA-H2A inh 9 and TRPML3 agonist 0.
Cc1cc(C(=O)COc2ccccc2Cl)c(C)n1-c1ccc2c(c1)OCO2 was read as GPR7 antagonist 4, zfTRPN1 agonist 0, TAAR1 ag -1, TAAR1 antagonist 4, LANA-H2A inh 10 and TRPML3 agonist 0.
`Cc1cc(Oc2cccnc2)ccc1NC(=O)CCc1c[nH]c2ccccc12` gave TAAR1 ag 1 and TAAR1 antagonist -1.
Cc1ccc2c(c1)/C(=N/OS(=O)(=O)c1ccccc1)CCS2 was read as GPR7 antagonist -8, zfTRPN1 agonist 1, TAAR1 ag -1, TAAR1 antagonist 18, LANA-H2A inh -1 and TRPML3 agonist 1.
For COCCNC(=O)C1(C)CCCN(C(=O)c2ccc(C)c(F)c2)C1 (centres undefined) the results were TAAR1 ag 0 and TAAR1 antagonist 17.
`CCOC(=O)N1CCN(C(=O)c2cn(C)c3ccc(S(=O)(=O)N(C)C4CCCCC4)cc3c2=O)CC1` gave GPR7 antagonist -5, TAAR1 ag 0, TAAR1 antagonist 4 and LANA-H2A inh 11.
